Screens: PubChem, several laboratories
NF-kB neuron act: compounds increasing NF-kB expression in human neuronal cells. actives 1.6% (n = 190,000). fold change at 12.5 µM. NF-kB reporter expression; active compounds read high; in the data active means fold change above about 3.3
FLuc inhib CS: counter-screen for luciferase assay inhibitors: firefly luciferase inhibition. P08659. ATPLite firefly luciferase biochemical luminescence, 10 min. AID 1006. actives 1.5% (n = 200,000). inhibition, % at 10 µM;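 active means inhibition above about 50% when tested at 10 µM, limit read from the data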
Target sequence (P08659 whole entry, looked up): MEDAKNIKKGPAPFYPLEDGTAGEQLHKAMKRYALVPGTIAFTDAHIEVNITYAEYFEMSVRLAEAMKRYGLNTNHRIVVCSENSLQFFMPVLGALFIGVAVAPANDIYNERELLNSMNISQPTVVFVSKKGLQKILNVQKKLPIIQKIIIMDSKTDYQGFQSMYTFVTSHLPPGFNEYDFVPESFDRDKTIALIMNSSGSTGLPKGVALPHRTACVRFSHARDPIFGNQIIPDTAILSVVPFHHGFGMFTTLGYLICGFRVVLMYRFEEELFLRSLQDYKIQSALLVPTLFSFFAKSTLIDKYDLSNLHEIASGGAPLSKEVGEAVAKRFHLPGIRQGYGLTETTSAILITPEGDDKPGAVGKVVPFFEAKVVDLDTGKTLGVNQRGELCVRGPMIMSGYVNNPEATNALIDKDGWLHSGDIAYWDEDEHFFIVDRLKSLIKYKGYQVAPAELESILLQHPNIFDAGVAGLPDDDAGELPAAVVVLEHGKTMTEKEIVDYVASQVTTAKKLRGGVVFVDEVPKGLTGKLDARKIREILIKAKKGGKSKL
PPC-1+TRAIL kill: kills PPC-1 cancer cells in the presence of TRAIL | actives 0.41% (n = 220,000) | AID 1443 | cell killing (% activity), % at 4 µM or 5 µM | PPC-1 cells + TRAIL, ATPLite viability luminescence;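 active means cell killing above 50% in the first pass at 4 µM, then a duplicate retest at 5 µM averaging 50% or more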;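 further: plate controls were cells with TRAIL plus DMSO for no effect and medium-only wells lacking cells for full effect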
C8 TRAIL sens: caspase-8 TRAIL sensitization; actives 1% (n = 360,000); NB7+C8 cells + TRAIL, ATPlite viability luminescence; AID 624354; inhibition (viability loss, TRAIL sensitization), % at 10 µM;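 active means compounds causing at least 50% loss of cell viability in the single-dose screen, relative to plate controls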
FLuc act counter: affects firefly luciferase, flagging false hits in luciferase stimulation screens. P08659. ATPlite luciferase biochemical, luminescence, 10 min; 0 = ATP-free wells, 1 = DMSO control. activation factor at 10 µM. 200,000 tested, under 10 active;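 active means luciferase activation factor, scaled between plate controls, of at least 2 with compound at 10 µM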
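Assay system: Luciferase/luciferin reagent mix; Medium: PBS as buffer for the ATP substrate; Dosing: test compounds dosed from 2 mM stocks in 100% DMSO; Times: 10 min, room temperature; Signal: luminescence from luciferase reaction; Read-out: luciferase activation; Controls: No-ATP low control, compound-free enzyme-plus-ATP high control.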
APP 5'UTR act: APP 5'UTR luciferase reporter activation. SH-SY5Y APP 5'UTR luciferase reporter, luminescence; zero percent = DMSO vehicle wells. activation, % at 2 µM. actives 1% (n = 190,000);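 active means activation above a set limit, based on mean plus 3 SD of controls, cut at about 140% in these data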
* hit, by the source's call; . = not tested or not shown. In the library only some 2.2% were active in any assay of this set; here they are far more common.

SMILES	NF-kB neuron act	FLuc inhib CS	PPC-1+TRAIL kill	C8 TRAIL sens	FLuc act counter	APP 5'UTR act
COc1cccc(-n2c(SCC(=O)N3CCCCC3)nc3c([nH]c4ccccc43)c2=O)c1	1.04	-1.9	4.0	53.7*	1	2.7
O=C(CCc1ccccc1)Nc1ccc2ccccc2n1	5.32*	15.5	16.9	6.4	0.8	140.4*
COC(=O)CN1C(=O)CSc2ccc(S(=O)(=O)N3CCC(C)CC3)cc21	.	.	.	-13.4	.	.
COc1ccc(C(=O)O/N=C(\N)c2ccccc2Cl)cc1OC	.	.	.	78.3*	.	.
COCCn1nnnc1C(CC(C)C)N1CCN(c2cccc(OC)c2)CC1 (centres undefined)	5.79*	-7.5	21.4	-13.0	1.1	-15.4
CN(C)c1ccc(N=Nc2ccc3ncccc3c2)cc1	.	.	.	70.9*	.	.
O=C(NCc1ccccc1)C(c1ccc(-c2ccccc2)cc1)N1CCN(CCN2CCOCC2)CC1 (centres undefined)	.	.	.	8.7	.	.
CCN(CCO)CC1CCCC2CCCCC21 (centres undefined)	.	.	.	-2.8	.	.
CC(C)(C)NC(=O)c1cc(-c2ccc3c(c2)OCO3)nc2ccccc12	.	.	.	16.7	.	.
CC(/C=C/c1ccc(N(C)C)cc1)=N\N=C(/N)SC1CC(=O)N(c2ccc(C(=O)O)cc2)C1=O (centres undefined)	1.42	68.9*	53.5*	46.4	0.3	1.0
Oc1ccc(/C=N/Nc2nccnc2Cl)c(O)c1	1.19	15.2	35.5	2.7	0.8	.
CC1CCN(c2ccc(-c3cccs3)nn2)CC1	.	.	.	96.8*	.	.
CCSc1nnc(NC(=O)c2ccc3c(c2)OCO3)s1	3.35*	11.6	12.5	14.3	0.9	53.0
c1ccc(CSc2nc3ccccc3[nH]2)cc1	.	.	24.3	25.7	.	.
CCOc1ccc(/C=N/NC(=O)c2cc(-c3ccco3)nc3ccccc23)cc1	1.31	53.4*	2.6	14.2	0.5	-17.5
CCc1ccc(-n2c(C)cc(/C=N/NC(=O)c3ccncc3)c2C)cc1	0.73	8.5	25.6	2.2	0.9	18.2
Cc1ccc(S(=O)(=O)N2C[C@H]3C(=O)C[C@@H](c4ccccc4)N(S(=O)(=O)c4ccc(C)cc4)[C@H]3C[C@H]2c2ccccc2Cl)cc1	.	.	.	3.5	.	.
O=C(c1ccc(N2CCOCC2)c([N+](=O)[O-])c1)N1CCN(c2ccccc2)CC1	.	.	.	6.5	.	.
NS(=O)(=O)c1ccc(CCNC(=O)c2cc(-c3ccc(Br)cc3)nc3ccccc23)cc1	0.71	3.6	26.9	4.9	1	-5.4
CN(C)/C=N/NC(=O)c1ccc(Cl)cc1	1.19	-6.6	0.6	-13.6	1.1	-6.2
CCOC1=C2CN(S(=O)(=O)c3ccc(C)cc3)[C@H](c3cccc4ccccc34)C[C@H]2[C@H]2C(=O)N(c3ccccc3)C(=O)[C@H]2C1	.	.	.	2.9	.	.
Cc1cc(C)n2cc(COc3ccc4ccccc4c3)nc2n1	8.03*	36.8	42.8	22.6	0.6	146.1*
O=C(NCCOc1ccccc1)c1cccc2c1C(=O)c1ccc(Cl)cc1S2(=O)=O	.	.	.	55.1*	.	.
CCOC(=O)/C(C#N)=C/c1cc(C)n(-c2ccc(C)cc2)c1C	1.31	41.6	14.3	27.8	0.6	32.6
CCOC(=O)c1c(C)nc2c(c1-c1cc(OC)c(OC)c(OC)c1)C(=O)c1ccccc1-2	1.95	-4.7	8.2	66.3*	1	-4.6
SMILES	NF-kB neuron act	FLuc inhib CS	PPC-1+TRAIL kill	C8 TRAIL sens	FLuc act counter	APP 5'UTR act
CC(=O)Nc1ccc(NC(=O)CSc2nnc(NC(=O)c3cccc(F)c3)s2)cc1	.	.	.	52.9*	.	.
Cc1cc(-c2ccccc2)n[nH]1	1.07	2.3	-5.4	1.0	1	14.9
CCCCn1nnnc1C(c1cc2ccccc2o1)N1CCN(c2ccncc2)CC1 (centres undefined)	.	.	.	10.2	.	.
CC(C)c1nc2ccc(NC(=O)C3CCCCC3)cc2[nH]1	1.09	27.9	20.5	6.7	0.7	-19.7
CCCCNc1c(-c2ccc(SC(C)CC)cc2)nc2ccccn12 (centres undefined)	.	.	.	69.1*	.	.
Cc1cc(O)c2c(c1O)C(=O)[C@]13C(=C2O)C(=O)[C@@H]2[C@@H](O)[C@H]1[C@@H]1[C@H](O)[C@H]3C(=O)C3=C(O)c4c(O)cc(C)c(O)c4C(=O)[C@]312	.	.	.	48.1*	.	.
Cc1c(C(=O)NCc2ccc(Cl)c(Cl)c2)sc(=O)n1Cc1ccc(C(=O)N(C)C)cc1	.	.	.	-2.5	.	.
Cc1ccccc1NS(=O)(=O)c1ccc2c(c1)CCC(=O)N2	.	.	.	-10.9	.	.
O=S1(=O)N[C@@H](Cc2ccccc2)COc2cccc(N3CCC[C@@H]3CO)c21	.	.	.	0.3	.	.
CCOc1ccc(OCC(=O)Nc2cccc(S(=O)(=O)NC3=NCCC3)c2)cc1	.	.	.	62.8*	.	.
Cn1ncc2c(O/N=C(\N)c3ccc(C(C)(C)C)cc3)ncnc21	.	.	18.7	92.1*	.	.
